Laboratory results from ChEMBL document CHEMBL1154137, “Monodictyochromes A and B, dimeric xanthone derivatives from the marine algicolous fungus Monodictys putredinis” (J Nat Prod, 2008).
The source made the active and inactive calls. The rule behind the calls is not given here.

Experiments:
Escherichia coli = experiment: Antibacterial activity against Escherichia coli at 1 mg/ml by agar diffusion assay; format: functional, organism-based
Outline: (§1)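 Agar diffusion assay with test solution at 1 mg/mL. Organisms: bacteria Bacillus megaterium and Escherichia coli; fungi Microbotryum violaceum, Eurotium rubrum and Mycotypha microspora; green microalga Chlorella fusca.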

Microbotryum violaceum = experiment: Antifungal activity against Microbotryum violaceum at 1 mg/ml by agar diffusion assay; format: functional, organism-based; outline: as §1
[1] = Inhibition of CYP1A in beta-naphthoflavone-stimulated rat […] cells assessed as dealkylation of 3-cyano-7-ethoxycoumarin to 3-cyano-7-hydroxyciumarin; format: ADME, cell-based; details: for IC50: Rattus norvegicus; for Activity: rat
Outline: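 Rat hepatoma H4IIE cells induced with β-naphthoflavone, then homogenised. CYP1A activity measured as dealkylation of 3-cyano-7-ethoxycoumarin to fluorescent 3-cyano-7-hydroxycoumarin, over a dose range. α-Naphthoflavone serves as positive control. IC50 is given as mean ± SD, n = 3.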

[2] = Antioxidant activity assessed as superoxide anion radical scavenging activity up to 50 uM; format: functional
Outline: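 Superoxide anion radicals generated by xanthine oxidase oxidising hypoxanthine to uric acid. Scavenging tested at concentrations up to 50 µM.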

[3] = biological target: T1, Quinone oxidoreductase (Mus musculus) (UniProt P47199); experiment: Ratio of compound to sulforaphane level required to double NADPH-quinone reductase activity in mouse Hepa-1c1c7 cells; format: cell-based
T1 sequence (whole entry): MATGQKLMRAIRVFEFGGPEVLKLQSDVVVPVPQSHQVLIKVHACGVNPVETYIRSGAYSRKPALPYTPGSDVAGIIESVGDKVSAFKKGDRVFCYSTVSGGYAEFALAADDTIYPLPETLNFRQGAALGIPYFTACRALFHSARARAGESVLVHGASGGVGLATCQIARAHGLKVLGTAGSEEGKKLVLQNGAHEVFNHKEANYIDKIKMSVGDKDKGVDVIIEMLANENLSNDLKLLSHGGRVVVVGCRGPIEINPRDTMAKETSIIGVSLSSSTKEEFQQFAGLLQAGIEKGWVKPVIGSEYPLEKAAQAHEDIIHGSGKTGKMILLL

[Chlorella] fusca = Antialgal activity against Chlorella fusca at 1 mg/ml by agar diffusion assay; format: functional, organism-based; details: Scenedesmus fuscus; outline: as §1
[4] = Cytotoxicity against mouse Hepa-1c1c7 cells by MTT assay; format: cell-based
Aspergillus ruber = experiment: Antifungal activity against Eurotium rubrum at 1 mg/ml by agar diffusion assay; format: functional, organism-based; outline: as §1
Mycotypha microspora = experiment: Antifungal activity against Mycotypha microspora at 1 mg/ml by agar diffusion assay; format: functional, organism-based; outline: as §1
Priestia megaterium = experiment: Antibacterial activity against Bacillus megaterium at 1 mg/ml by agar diffusion assay; format: functional, organism-based; outline: as §1
[5] = Antioxidant activity assessed as AAPH radical scavenging activity at 1 uM; format: functional
Outline: (§2)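 Oxygen radical absorbance capacity (ORAC) assay. AAPH generates peroxyl radicals, and trolox, the water-soluble vitamin E analogue, serves as reference. Compounds tested at 1 µM.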

[6] = biological target: Prostaglandin G/H synthase 1 (Homo sapiens) (UniProt P23219); experiment: Inhibition of COX1 at 100 uM
Chain of Prostaglandin G/H synthase 1 (Homo sapiens) (P23219 whole entry): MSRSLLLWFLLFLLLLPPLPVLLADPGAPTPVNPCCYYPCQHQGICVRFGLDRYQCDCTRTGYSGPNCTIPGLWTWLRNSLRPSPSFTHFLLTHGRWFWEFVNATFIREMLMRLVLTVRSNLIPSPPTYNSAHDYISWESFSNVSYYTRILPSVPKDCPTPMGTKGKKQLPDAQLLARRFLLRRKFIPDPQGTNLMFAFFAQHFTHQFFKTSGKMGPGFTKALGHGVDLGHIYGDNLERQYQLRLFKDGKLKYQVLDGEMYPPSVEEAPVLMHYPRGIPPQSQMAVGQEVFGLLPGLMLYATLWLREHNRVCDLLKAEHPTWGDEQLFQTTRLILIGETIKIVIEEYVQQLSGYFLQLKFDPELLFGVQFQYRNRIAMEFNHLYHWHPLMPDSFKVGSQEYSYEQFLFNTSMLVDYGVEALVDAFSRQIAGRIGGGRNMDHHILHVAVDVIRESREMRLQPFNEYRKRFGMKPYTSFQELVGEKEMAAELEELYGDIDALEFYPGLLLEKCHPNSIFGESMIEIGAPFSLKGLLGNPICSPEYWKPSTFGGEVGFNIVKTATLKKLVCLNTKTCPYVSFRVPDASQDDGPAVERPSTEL
Outline: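 COX-1 enzymatic activity used as a marker of tumour promotion. Compounds tested at 100 µM.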

Aromatase = biological target: T2, Aromatase (Homo sapiens, UniProt P11511); experiment: Inhibition of human recombinant aromatase; details: for Activity: human
T2 sequence (P11511 whole entry): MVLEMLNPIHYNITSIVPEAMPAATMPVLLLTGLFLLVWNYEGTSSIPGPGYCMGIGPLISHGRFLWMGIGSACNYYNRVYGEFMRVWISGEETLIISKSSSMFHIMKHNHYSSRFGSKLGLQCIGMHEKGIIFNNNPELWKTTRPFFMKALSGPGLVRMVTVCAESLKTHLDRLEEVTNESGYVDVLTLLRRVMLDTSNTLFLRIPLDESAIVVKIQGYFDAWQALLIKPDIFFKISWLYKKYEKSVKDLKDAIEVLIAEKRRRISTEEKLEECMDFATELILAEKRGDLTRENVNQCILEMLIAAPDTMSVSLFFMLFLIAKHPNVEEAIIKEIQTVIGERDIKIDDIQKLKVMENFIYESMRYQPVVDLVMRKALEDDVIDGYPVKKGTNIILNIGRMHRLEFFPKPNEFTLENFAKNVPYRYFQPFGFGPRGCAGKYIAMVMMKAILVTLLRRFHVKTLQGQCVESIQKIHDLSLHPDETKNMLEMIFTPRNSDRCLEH
Outline: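 Human recombinant CYP19 (aromatase) with O-benzylfluorescein benzyl ester (DBF) as substrate.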

[7] = system: Radical scavenging activity; experiment: Antioxidant activity assessed as DPPH radical scavenging activity up to 250 uM; format: functional
[8] = Antioxidant activity assessed as AAPH radical scavenging activity; format: functional; outline: as §2

Compound | Activity (Escherichia coli) | Activity (Microbotryum violaceum) | IC50 [1] | Activity [1] | Activity [2] | Ratio [3] | Activity ([Chlorella] fusca) | IC50 [4] | Activity (Aspergillus ruber) | Activity (Mycotypha microspora) | Activity (Priestia megaterium) | Activity [5] | inhibition [6] | IC50 (Aromatase) | Activity (Aromatase) | Activity [7] | Activity [8]
Cc1cc2c(c(O)c1-c1ccc3c(c1O)C(=O)C[C@](C)([C@@H]1OC(=O)C[C@@H]1C)O3)C(=O)C[C@@](C)([C@@H]1OC(=O)C[C@H]1O)O2 [MONODICTYOCHROMONE B] | inactive | inactive | 7.5 µM | Dose-dependent effect | inactive | 100 | inactive | > 50 µM | inactive | inactive | inactive | Active | < 50% | 16.5 µM | Dose-dependent effect | inactive | 
Cc1cc(O)c2c(c1-c1ccc3c(c1O)C(=O)C[C@](C)([C@@H]1OC(=O)C[C@@H]1C)O3)O[C@](C)([C@@H]1OC(=O)C[C@H]1O)CC2=O [MONODICTYOCHROMONE A] | inactive | inactive | 5.3 µM | Dose-dependent effect | inactive | 100 | inactive | > 50 µM | inactive | inactive | inactive | Active | < 50% | 24.4 µM | Dose-dependent effect | inactive | 
Cc1c(C)c2c(c(C)c1O)CCC(C)(C(=O)O)O2 (stereo not drawn) |  |  |  |  |  |  |  |  |  |  |  |  |  |  |  |  | Active
